Data: ChEMBL document CHEMBL3232919, “Imidazol-1-ylethylindazole voltage-gated sodium channel ligands are neuroprotective during optic neuritis in a mouse model of multiple sclerosis” (J Med Chem, 2014)
Calls of active or inactive are those of the source. The rule behind the calls is not given here.

Legend:
[1] = molecular target: T1, Sodium channel protein type 5 subunit alpha (Homo sapiens, UniProt Q14524); experiment: Inhibition of human Nav1.5 assessed as 10 Hz block by patch-clamp electrophysiology/cell based assay
How it was run: (§1)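 Automated parallel patch clamp (PatchXpress 7000A) on human Nav isoforms, room temperature. Compound tested at 0.1, 0.3, 1, 3, 10, 30 and 100 μM, two to four cells per concentration, 5 min exposure each. Use-dependence on Nav1.1 and Nav1.8/β3 by double pulse protocol: holding -80 mV, prepulse -120 mV, then pulse 1 to 0 mV for 200 ms.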

[2] = molecular target: T1, Sodium channel protein type 5 subunit alpha; experiment: Inhibition of human Nav1.5 assessed as tonic block by patch-clamp electrophysiology/cell based assay; how it was run: as §1
[3] = molecular target: T2, Sodium channel protein type 2 subunit alpha (Homo sapiens, UniProt Q99250); experiment: Inhibition of human Nav1.2 assessed as 10 Hz block by patch-clamp electrophysiology/cell based assay
[4] = species on record: Rattus norvegicus; experiment: Neuroprotective activity in oxygen/glucose deprivation-induced Wistar rat hippocampal slice assessed as inhibition of cell death by measuring ATP level at 50 uM; assay type: functional
[5] = molecular target: T3, Sodium channel protein type 8 subunit alpha (Homo sapiens, UniProt Q9UQD0); experiment: Inhibition of human Nav1.6 assessed as 10 Hz block by patch-clamp electrophysiology/cell based assay
How it was run: (§2)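 Automated parallel patch clamp on cells expressing human Nav isoforms (hNav1.1 to hNav1.8/β3), at room temperature. Compounds were tested at 0.1, 0.3, 1, 3, 10, 30 and 100 μM. Each exposure lasted 5 min, with two to four cells per concentration.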

[6] = molecular target: T4, Sodium channel protein type 9 subunit alpha (Homo sapiens, UniProt Q15858); experiment: Inhibition of human Nav1.7 assessed as 10 Hz block by patch-clamp electrophysiology/cell based assay
[7] = molecular target: T5, Sodium channel protein type 1 subunit alpha (Homo sapiens, UniProt P35498); experiment: Inhibition of human Nav1.1 assessed as tonic block using double pulse protocol by patch-clamp electrophysiology/cell based assay; how it was run: as §1
[8] = molecular target: T6, Sodium channel protein type 4 subunit alpha (Homo sapiens, UniProt P35499); experiment: Inhibition of human Nav1.4 assessed as tonic block by patch-clamp electrophysiology/cell based assay; how it was run: as §1
[9] = molecular target: T7, Sodium channel protein type 10 subunit alpha (Homo sapiens, UniProt Q9Y5Y9); experiment: Inhibition of human Nav1.8 assessed as 10 Hz block using double pulse protocol by patch-clamp electrophysiology/cell based assay; how it was run: as §1
[10] = molecular target: T7, Sodium channel protein type 10 subunit alpha; experiment: Inhibition of human Nav1.8 assessed as tonic block using double pulse protocol by patch-clamp electrophysiology/cell based assay; how it was run: as §1
[11] = molecular target: T5, Sodium channel protein type 1 subunit alpha; experiment: Inhibition of human Nav1.1 assessed as 10 Hz block using double pulse protocol by patch-clamp electrophysiology/cell based assay; how it was run: as §1
[12] = molecular target: T6, Sodium channel protein type 4 subunit alpha; experiment: Inhibition of human Nav1.4 assessed as inactivated-state block by patch-clamp electrophysiology/cell based assay; how it was run: as §1
[13] = molecular target: T5, Sodium channel protein type 1 subunit alpha; experiment: Inhibition of human Nav1.1 assessed as inactivated-state block using double pulse protocol by patch-clamp electrophysiology/cell based assay; how it was run: as §1
[14] = molecular target: T7, Sodium channel protein type 10 subunit alpha; experiment: Inhibition of human Nav1.8 assessed as inactivated-state block using double pulse protocol by patch-clamp electrophysiology/cell based assay; how it was run: as §1
[15] = molecular target: T2, Sodium channel protein type 2 subunit alpha; experiment: Inhibition of human Nav1.2 assessed as tonic block by patch-clamp electrophysiology/cell based assay
[16] = molecular target: T8, Sodium channel protein type 3 subunit alpha (Homo sapiens, UniProt Q9NY46); experiment: Inhibition of human Nav1.3 assessed as 10 Hz block by patch-clamp electrophysiology/cell based assay
How it was run: (§3)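 Automated parallel patch-clamp (PatchXpress 7000A) on cells expressing human Nav1.3, run at room temperature. Compounds were tested at 0.1, 0.3, 1, 3, 10, 30 and 100 μM, each in two to four cells, with 5 min exposure per concentration.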

[17] = molecular target: T4, Sodium channel protein type 9 subunit alpha; experiment: Inhibition of human Nav1.7 assessed as inactivated-state block by patch-clamp electrophysiology/cell based assay
[18] = molecular target: T3, Sodium channel protein type 8 subunit alpha; experiment: Inhibition of human Nav1.6 assessed as inactivated-state block by patch-clamp electrophysiology/cell based assay; how it was run: as §2
[19] = molecular target: T4, Sodium channel protein type 9 subunit alpha; experiment: Inhibition of human Nav1.7 assessed as tonic block by patch-clamp electrophysiology/cell based assay
[20] = molecular target: T3, Sodium channel protein type 8 subunit alpha; experiment: Inhibition of human Nav1.6 assessed as tonic block by patch-clamp electrophysiology/cell based assay; how it was run: as §2
[21] = molecular target: T2, Sodium channel protein type 2 subunit alpha; experiment: Inhibition of human Nav1.2 assessed as inactivated-state block by patch-clamp electrophysiology/cell based assay
[22] = molecular target: T8, Sodium channel protein type 3 subunit alpha; experiment: Inhibition of human Nav1.3 assessed as inactivated-state block by patch-clamp electrophysiology/cell based assay; how it was run: as §3
[23] = molecular target: T8, Sodium channel protein type 3 subunit alpha; experiment: Inhibition of human Nav1.3 assessed as tonic block by patch-clamp electrophysiology/cell based assay; how it was run: as §3
[24] = molecular target: T1, Sodium channel protein type 5 subunit alpha; experiment: Inhibition of human Nav1.5 assessed as inactivated-state block by patch-clamp electrophysiology/cell based assay; how it was run: as §1
[25] = molecular target: T6, Sodium channel protein type 4 subunit alpha; experiment: Inhibition of human Nav1.4 assessed as 10 Hz block by patch-clamp electrophysiology/cell based assay; how it was run: as §1
[26] = tested on: Mus musculus; experiment: Immunosuppressive activity in […] oxazolone-induced ABH mouse assessed as effect on cell proliferation response in draining lymph node at 5 to 50 mg/kg, ip from day -1 to day 2 by local lymph node assay; assay type: functional, organism-based
[27] = tested on: Mus musculus; experiment: Neuroprotective activity in C57BL/6-Cg-Tg(Thy1-CFP)23Jrs.Tg(Tcra2D2, Tcrb2D2)1Kuch/J transgenic mouse optic neuritis model assessed as increase in ganglion cell survival at 5 mg/kg, ip; assay type: functional, organism-based; set-up: dose 5 mg/kg
[28] = Displacement of [3H]sipatrigine from Wistar rat brain synaptosomes voltage-gated sodium channel by liquid scintillation counting; assay type: subcellular
[29] = tested on: Mus musculus; experiment: Neuroprotective activity in C57BL/6-Cg-Tg(Thy1-CFP)23Jrs.Tg(Tcra2D2, Tcrb2D2)1Kuch/J transgenic mouse optic neuritis model assessed as reduction in retinal loss measured as number of cells at 5 mg/kg, ip (reference value: 914 +/- 89 cells); assay type: functional; conditions: route intraperitoneal
[30] = Metabolic stability in rat liver microsomes assessed as drug turnover at 1 uM at 40 mins by LC-MS/MS analysis; assay type: ADME; conditions: read-out: Drug metabolism
How it was run: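 Compound at 1 μM was incubated (n=2) with pooled rat liver microsomes (0.25 mg protein/ml) at 37°C for 0 and 40 min. Reactions were stopped with acetonitrile containing an internal standard, and parent disappearance was measured by LC-MS/MS. Percentage turnover was taken from peak heights relative to the zero-time samples.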

[31] = tested on: Mus musculus; experiment: Toxicity in mouse assessed as motor coordination at 5 to 50 mg/kg, ip from day -1 to day 2 by RotaRod assay; assay type: organism-based; set-up: dose 5-50 mg/kg, route intraperitoneal; conditions: in vivo

T6 sequence (P35499 whole entry): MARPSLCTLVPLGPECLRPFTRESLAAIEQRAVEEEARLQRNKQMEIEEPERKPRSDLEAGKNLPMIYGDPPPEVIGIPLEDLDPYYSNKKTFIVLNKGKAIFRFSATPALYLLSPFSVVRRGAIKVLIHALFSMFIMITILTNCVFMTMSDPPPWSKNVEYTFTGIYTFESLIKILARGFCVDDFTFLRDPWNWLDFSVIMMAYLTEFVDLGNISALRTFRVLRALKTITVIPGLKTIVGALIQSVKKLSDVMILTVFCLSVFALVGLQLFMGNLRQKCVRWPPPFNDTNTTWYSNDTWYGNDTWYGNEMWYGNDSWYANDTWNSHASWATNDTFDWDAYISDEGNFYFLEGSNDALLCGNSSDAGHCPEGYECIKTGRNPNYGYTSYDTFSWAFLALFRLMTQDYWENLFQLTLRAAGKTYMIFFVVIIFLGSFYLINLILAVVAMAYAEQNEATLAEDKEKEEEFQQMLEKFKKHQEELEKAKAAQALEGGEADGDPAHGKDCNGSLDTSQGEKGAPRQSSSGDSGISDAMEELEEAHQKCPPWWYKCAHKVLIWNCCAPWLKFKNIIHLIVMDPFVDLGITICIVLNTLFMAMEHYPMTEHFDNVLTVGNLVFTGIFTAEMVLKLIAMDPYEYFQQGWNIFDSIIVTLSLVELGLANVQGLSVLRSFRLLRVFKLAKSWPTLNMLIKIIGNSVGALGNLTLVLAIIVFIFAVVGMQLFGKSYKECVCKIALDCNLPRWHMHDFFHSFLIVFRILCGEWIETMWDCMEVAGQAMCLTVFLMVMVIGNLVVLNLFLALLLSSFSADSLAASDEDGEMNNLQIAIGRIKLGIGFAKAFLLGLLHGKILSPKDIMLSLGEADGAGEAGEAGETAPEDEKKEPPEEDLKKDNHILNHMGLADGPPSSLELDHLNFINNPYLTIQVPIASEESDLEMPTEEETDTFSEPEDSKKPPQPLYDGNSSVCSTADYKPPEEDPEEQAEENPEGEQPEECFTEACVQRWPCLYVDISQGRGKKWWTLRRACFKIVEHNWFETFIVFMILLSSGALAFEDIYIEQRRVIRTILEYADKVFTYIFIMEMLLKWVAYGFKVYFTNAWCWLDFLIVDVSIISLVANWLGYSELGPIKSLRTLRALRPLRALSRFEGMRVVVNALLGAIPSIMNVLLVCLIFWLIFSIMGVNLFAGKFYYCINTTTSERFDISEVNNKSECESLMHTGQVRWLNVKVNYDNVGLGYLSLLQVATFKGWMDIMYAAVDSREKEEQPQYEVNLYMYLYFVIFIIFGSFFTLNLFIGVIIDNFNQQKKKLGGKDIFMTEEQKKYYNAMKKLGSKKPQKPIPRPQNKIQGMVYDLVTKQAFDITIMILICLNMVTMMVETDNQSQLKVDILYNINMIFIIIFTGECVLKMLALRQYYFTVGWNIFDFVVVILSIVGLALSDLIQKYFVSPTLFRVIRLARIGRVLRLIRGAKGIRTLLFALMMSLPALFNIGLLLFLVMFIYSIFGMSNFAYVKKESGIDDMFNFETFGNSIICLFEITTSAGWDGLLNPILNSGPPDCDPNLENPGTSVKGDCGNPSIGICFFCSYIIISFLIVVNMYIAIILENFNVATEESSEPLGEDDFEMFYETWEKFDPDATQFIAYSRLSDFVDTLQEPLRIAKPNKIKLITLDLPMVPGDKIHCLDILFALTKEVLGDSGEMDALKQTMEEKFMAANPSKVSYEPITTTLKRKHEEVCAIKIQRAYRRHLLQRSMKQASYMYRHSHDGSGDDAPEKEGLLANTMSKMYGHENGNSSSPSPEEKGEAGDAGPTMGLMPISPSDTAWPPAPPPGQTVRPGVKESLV
T7 sequence (Q9Y5Y9 whole entry): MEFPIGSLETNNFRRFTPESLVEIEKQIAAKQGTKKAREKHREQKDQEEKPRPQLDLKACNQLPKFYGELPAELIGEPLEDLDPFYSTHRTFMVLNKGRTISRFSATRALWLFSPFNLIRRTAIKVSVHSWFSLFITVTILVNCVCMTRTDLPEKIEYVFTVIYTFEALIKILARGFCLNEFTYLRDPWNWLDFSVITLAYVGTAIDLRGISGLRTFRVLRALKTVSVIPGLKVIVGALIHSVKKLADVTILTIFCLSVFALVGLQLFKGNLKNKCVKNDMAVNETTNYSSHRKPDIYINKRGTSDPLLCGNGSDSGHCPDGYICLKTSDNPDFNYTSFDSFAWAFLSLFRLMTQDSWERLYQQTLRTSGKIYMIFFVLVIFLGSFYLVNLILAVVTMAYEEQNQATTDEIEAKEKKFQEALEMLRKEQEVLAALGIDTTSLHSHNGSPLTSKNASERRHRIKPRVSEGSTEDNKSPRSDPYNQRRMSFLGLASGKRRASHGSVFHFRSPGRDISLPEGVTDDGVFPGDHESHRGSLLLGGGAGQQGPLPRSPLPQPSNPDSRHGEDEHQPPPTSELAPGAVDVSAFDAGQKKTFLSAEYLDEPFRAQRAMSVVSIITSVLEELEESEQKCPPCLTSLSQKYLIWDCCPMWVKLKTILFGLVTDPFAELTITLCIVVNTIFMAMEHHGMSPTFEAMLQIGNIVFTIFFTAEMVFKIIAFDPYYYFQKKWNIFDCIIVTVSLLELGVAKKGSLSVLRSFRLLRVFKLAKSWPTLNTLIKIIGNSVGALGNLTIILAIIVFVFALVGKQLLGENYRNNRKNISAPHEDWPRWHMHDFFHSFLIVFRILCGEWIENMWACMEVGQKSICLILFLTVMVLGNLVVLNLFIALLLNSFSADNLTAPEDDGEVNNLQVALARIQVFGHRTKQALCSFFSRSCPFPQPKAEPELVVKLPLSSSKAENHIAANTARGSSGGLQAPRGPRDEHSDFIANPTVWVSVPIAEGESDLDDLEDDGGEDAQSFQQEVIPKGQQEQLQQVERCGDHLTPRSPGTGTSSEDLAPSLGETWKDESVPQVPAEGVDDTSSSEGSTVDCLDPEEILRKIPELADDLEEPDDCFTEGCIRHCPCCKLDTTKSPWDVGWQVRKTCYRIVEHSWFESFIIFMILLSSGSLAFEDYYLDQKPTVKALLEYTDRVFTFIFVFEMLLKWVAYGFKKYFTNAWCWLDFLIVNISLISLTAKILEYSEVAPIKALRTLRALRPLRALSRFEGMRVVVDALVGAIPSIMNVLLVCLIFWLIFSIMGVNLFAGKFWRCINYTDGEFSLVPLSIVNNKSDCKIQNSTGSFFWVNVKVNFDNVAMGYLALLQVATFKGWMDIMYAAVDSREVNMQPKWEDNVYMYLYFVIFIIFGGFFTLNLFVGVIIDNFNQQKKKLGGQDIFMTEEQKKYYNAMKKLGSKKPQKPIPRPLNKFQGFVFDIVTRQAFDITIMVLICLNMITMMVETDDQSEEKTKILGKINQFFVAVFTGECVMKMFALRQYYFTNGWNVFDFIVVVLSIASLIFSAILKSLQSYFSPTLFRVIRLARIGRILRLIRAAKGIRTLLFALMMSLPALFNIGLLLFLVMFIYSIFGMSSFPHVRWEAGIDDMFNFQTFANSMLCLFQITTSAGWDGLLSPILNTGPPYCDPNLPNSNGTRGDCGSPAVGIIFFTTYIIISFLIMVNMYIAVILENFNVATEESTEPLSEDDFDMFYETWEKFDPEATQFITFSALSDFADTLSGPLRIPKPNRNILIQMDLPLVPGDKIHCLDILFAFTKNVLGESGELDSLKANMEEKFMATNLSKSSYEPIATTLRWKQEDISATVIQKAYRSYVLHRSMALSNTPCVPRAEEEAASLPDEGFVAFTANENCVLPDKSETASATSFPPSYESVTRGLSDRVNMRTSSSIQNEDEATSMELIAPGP

Structure (SMILES) | IC50 [2] | inhibition at 50 µM [4] | IC50 [5] | IC50 [7] | IC50 [8] | IC50 [11] | IC50 [12] | IC50 [13] | IC50 [16] | IC50 [18] | IC50 [20] | IC50 [22] | IC50 [23] | IC50 [24] | IC50 [25] | other results
O=C(NCc1noc(-c2c3ccccc3nn2CCn2ccnc2)n1)c1cccc(OC(F)(F)F)c1 | 36 µM | 78% | 32.2 µM | 15.3 µM | 18.3 µM | 8.54 µM | 4.58 µM | 2.55 µM | 97 µM | 3.32 µM | > 100 µM | 4.76 µM | > 100 µM | 0.92 µM | 10.5 µM | IC50 [1]: 14.8 µM; IC50 [3]: 24.1 µM; IC50 [6]: 4.82 µM; IC50 [9]: 5.66 µM; IC50 [10]: 6.34 µM; IC50 [14]: 3.77 µM; IC50 [15]: 65 µM; IC50 [17]: 3.02 µM; IC50 [19]: 5.64 µM; IC50 [21]: 3.54 µM
O=C(NCc1noc(-c2nn(CCn3ccnc3)c3ccccc23)n1)c1ccccc1 | > 100 µM | 47% | > 100 µM | > 100 µM | > 100 µM | > 100 µM | 24 µM | 21 µM | > 100 µM | 24 µM | > 100 µM | 22 µM | > 100 µM | 19 µM | 56 µM | inhibition [26]: inactive; Activity [27]: Active; IC50 [28]: 13 µM; Activity [29]: 1298 /mm2; metabolised at 40 min, 1 µM [30]: 47%; Activity [31]: Non-toxic
